Where no end group is shown, it is not given here. [ ]: non-standard residue; d: D form. Lys(Me3) = C[N+](C)(C)CCCC[C@H](N)C(=O)O; pT = C[C@@H](OP(=O)(O)O)[C@H](N)C(=O)O; Lys(Me2) = CN(C)CCCC[C@H](N)C(=O)O; Lys(Me) = CNCCCC[C@H](N)C(=O)O
Tested on: U2OS cells
Assay: Histone H3K4ac immunoblot in U2OS cells after HAT inhibition or Tip60 depletion
Assay type: cell-based
Details: U2OS cells, anti-H3K4ac immunoblot
Summary of the method: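 Asynchronous and nocodazole-arrested mitotic U2OS cells were treated with the Tip60 acetyltransferase inhibitor Nu9056 for 1 h. Separately, U2OS cells engineered for doxycycline-induced shRNA against Tip60 were depleted of Tip60. Histone H3 K4 acetylation was read by immunoblot with anti-H3K4ac antibody at 1:1000.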
With `Clc1ccc(-c2csc(NN=C3CCCC3)n2)cc1` [CTPH2] the H3K4ac level was “not GCN5 (CTPH2) or p300/CBP (Inhibitor VI) resulted in decreased H3K4ac levels”. In the case of `c1cc(SSc2ccns2)sn1` [Nu9056], the H3K4ac level is reported as “resulted in decreased H3K4ac levels”.

Same assay, conditions: mitotic U2OS cells; nocodazole arrested, Nu9056 for 1 h; immunoblot
For `c1cc(SSc2ccns2)sn1` [Nu9056], the “H3K4ac level in mitotic cells” value was “also sensitive to the Tip60 inhibitor”.

Tested on: U2OS cells
Assay: not given
Assay type: cell-based
Details: HDAC3 shRNA, immunofluorescence
In the case of “shHDAC3: HDAC3 shRNA targeting sequence AGAAGTCCACTACCTGGTT (the letters are possibly those of the target site)”, the “Aurora B at centromeres after HDAC3 depletion” value is reported as “most of the Aurora B remains on noninner centromeric (chromosome arm) regions after HDAC3 depletion”.

Target: hSurvivin (Homo sapiens, UniProt O15392)
Sequence (O15392 whole entry): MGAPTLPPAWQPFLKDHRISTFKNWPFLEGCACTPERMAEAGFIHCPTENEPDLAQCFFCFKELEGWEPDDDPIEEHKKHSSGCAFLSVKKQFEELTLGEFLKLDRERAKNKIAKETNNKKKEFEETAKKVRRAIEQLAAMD
Assay: not given
Details: ITC, pH 7.2, 25°C; ref Niedzialkowska et al. (2012); cited from earlier work
In the case of “H3(1-12): first 12 amino acids of histone H3; values from Niedzialkowska et al. (2012)”, the “–TΔS” value is given as “–4040 cal/mol”. In the case of “H3T3ph(1-12): histone H3 residues 1-12 with T3 phosphorylation; values from Niedzialkowska et al. (2012)”, the “–TΔS” value is listed as “–2800 cal/mol”.

Tested on: U2OS cells
Assay: Aurora B at centromeres of interphase
Assay type: cell-based
Details: interphase (S/G2) cells, immunofluorescence, ACA mask
For `c1cc(SSc2ccns2)sn1` [Nu9056], the “Aurora B localization at centromeres in interphase cells” value was “leads to Aurora B localization at centromeres in interphase (S/G2) cells”.

Target: human Survivin (hSurvivin) (human, UniProt O15392 1-142)
Sequence (O15392 whole entry): as above
Assay: ITC
Details: not given
For ART[Lys(Me2)]QTARKSTG (peptide, UniProt P68431 2-13, looked up) [histone H3 peptide H3K4me2(1-12)], the dH was -2.61 ± 0.04 kcal/mol and the “stoichiometry N” value was 0.899 ± 0.01. For ART[Lys(Me3)]QTARKSTG (peptide, UniProt P68431 2-13, looked up) [histone H3 peptide H3K4me3(1-12)], the dH was -6 ± 0.7 kcal/mol and the “stoichiometry N” value was 0.83 ± 0.07. For AR[pT][Lys(Me3)]QTARKSTG (peptide, UniProt P68431 2-13, looked up) [histone H3 peptide H3T3phK4me3(1-12)], the dH was -4.63 ± 0.09 kcal/mol and the “stoichiometry N” value was 1.21 ± 0.02. In the case of AR[pT]K(Ac)QTARKSTG (peptide, UniProt P68431 2-13, looked up) [histone H3 peptide H3T3phK4ac(1-12)], the dH is reported as -7.3 ± 0.1 kcal/mol and the “stoichiometry N” value is reported as 0.965 ± 0.009. With ART[Lys(Me)]QTARKSTG (peptide, UniProt P68431 2-13, looked up) [histone H3 peptide H3K4me1(1-12)] the dH was -2.68 ± 0.06 kcal/mol and the “stoichiometry N” value was 1.08 ± 0.012. For AR[pT][Lys(Me2)]QTARKSTG (peptide, UniProt P68431 2-13, looked up) [histone H3 peptide H3T3phK4me2(1-12)], the dH was -6.25 ± 0.06 kcal/mol and the “stoichiometry N” value was 0.873 ± 0.004. In the case of AR[pT][Lys(Me)]QTARKSTG (peptide, UniProt P68431 2-13, looked up) [histone H3 peptide H3T3phK4me1(1-12)], the dH is reported as -4.692 ± 0.026 kcal/mol and the “stoichiometry N” value is reported as 1.03 ± 0.005.
